Measurements published in ChEMBL document CHEMBL4673212, “Investigation of synergistic antimicrobial effects of the drug combinations of meropenem and 1,2-benzisoselenazol-3(2H)-one derivatives on carbapenem-resistant Enterobacteriaceae producing NDM-1” (Eur J Med Chem, 2018).

Columns and labels:
[1] = target: Metallo-beta-lactamase type 2 (Klebsiella pneumoniae) (UniProt C7C422); assay: Time dependent inhibition of wild type N-terminal His6-tagged Klebsiella pneumoniae NDM-1 expressed in Escherichia coli BL21 assessed as residual activity using nitrocefin as substrate
Sequence of Metallo-beta-lactamase type 2 (Klebsiella pneumoniae) (C7C422 whole entry, the tested form may be a part): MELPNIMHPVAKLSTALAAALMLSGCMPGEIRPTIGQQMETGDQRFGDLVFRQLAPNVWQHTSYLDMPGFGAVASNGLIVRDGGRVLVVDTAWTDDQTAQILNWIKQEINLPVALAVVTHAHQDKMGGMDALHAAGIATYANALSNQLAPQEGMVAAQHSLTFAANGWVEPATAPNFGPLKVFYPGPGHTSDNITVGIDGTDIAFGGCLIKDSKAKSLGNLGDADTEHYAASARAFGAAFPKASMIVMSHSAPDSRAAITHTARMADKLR
Outline: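 Purified NDM-1 (residues G36–R270, N-terminal His6, expressed in E. coli BL21), 1 nM, mixed with varying inhibitor concentrations in 50 mM phosphate buffer with or without 50 µM ZnSO4, plus BSA. Nitrocefin at 7×Km was the substrate, read at 482 nm. Residual activity was followed against preincubation time, fitted as pseudo-first-order to give KI and kinact. Triplicate assays.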

Enterobacter cloacae = assay: Potentiation of meropenem-induced antibacterial activity against NDM-1 producing Enterobacter cloacae isolate 10 infected in Galleria mellonella assessed as increase in larvae survival at 10 mg/kg pretreated for 1hr with compound followed by bacterial infection and measured after 48 hrs (reference value: 20 %); assay type: functional; conditions: time 49 hrs
[2] = Toxicity in Galleria mellonella wax moth larve assessed as mortality at 2 mg/kg cotreated with 2 mg/kg meropenem relative to control; assay type: organism-based; conditions: in vivo, read-out: Activity
Outline: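 G. mellonella larvae (250–300 mg, n=10) infected in the hemocoel at the last left proleg with E. cloacae EL10 at 2.5 × 10^5 CFU/larva in PBS. Treatment was injected at the next left proleg 1 h from inoculation: vehicle, single agents at 10 mg/kg, or combinations at 2+2 or 10+10 mg/kg. Larvae were held at 37 °C and scored every 12 h for 48 h (no response to stimuli = dead). Log-rank test. Three independent experiments.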

Compound: CC(C)(C)OC(=O)NCCn1[se]c2ccccc2c1=O
- Activity [1]: 11%
- Activity (Enterobacter cloacae): 60%
- mortality [2]: 100%
